Assay outcomes as filed in PubChem BioAssay.
RGS4 block = human RGS4 inhibition; B-score at 10 µM; P49798; HEK293 M3R/RGS4 inducible, Fluo-4 calcium flux; active compounds read high; triggered by carbachol at its EC20; hit rate 0.45% among 310,000;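 active = B-score, a plate-corrected calcium signal, over three deviations above library mean, with baseline fluorescence within five deviations of library mean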;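 note: RGS4 expression induced by doxycycline in cells with stable M3 receptor; B-score is computed from the integrated fluorescence ratio over baseline after carbachol; higher B-score means a larger calcium signal and so more RGS4 inhibition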
Target sequence (P49798 whole entry, looked up): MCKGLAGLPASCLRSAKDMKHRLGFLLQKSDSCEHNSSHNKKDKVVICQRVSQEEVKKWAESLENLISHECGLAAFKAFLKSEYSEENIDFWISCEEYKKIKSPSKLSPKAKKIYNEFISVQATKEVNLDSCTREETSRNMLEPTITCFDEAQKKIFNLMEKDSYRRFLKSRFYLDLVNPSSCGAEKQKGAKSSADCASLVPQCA
RGS4 act = potentiators or activators of RGS4. HEK293 M3R/inducible RGS4, carbachol calcium flux Fluo4; active compounds read low. B-score at 10 µM. hit rate 0.92% among 310,000. AID 463111;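 active = B-score of the integrated calcium signal more than 4 SD below the library mean, with starting fluorescence not abnormally high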;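 note: negative B-score means reduced calcium response which marks RGS4 activation or potentiation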
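Reagent: ECmax carbachol challenge; Test system: M3R-expressing HEK293 line, RGS4 induced by doxycycline; Schedule: overnight RGS4 induction, 30 min dye load 37 °C, 20 min compound RT; Detection: calcium dye Fluo4 fluorescence; Read-out: Agonist-evoked peak-minus-minimum fluorescence over baseline, integrated ratio, B score.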
MrgX1 PAM = allosterically activates human MrgX1 receptor signaling; MrgX1-HEK293, Fluo-4 calcium flux, FDSS; active compounds read high; B-score at 10 µM; hit rate 0.63% among 310,000; AID 588675; Q96LB2;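 active = plate-corrected calcium response at least 3 library SD above typical, normal starting fluorescence, not activating the receptor alone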;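 note: compound read alongside a low EC10 to EC30 dose of BAM8-22 agonist; peak minus trough fluorescence over baseline measured at the second addition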
Target sequence (Q96LB2 whole entry, looked up): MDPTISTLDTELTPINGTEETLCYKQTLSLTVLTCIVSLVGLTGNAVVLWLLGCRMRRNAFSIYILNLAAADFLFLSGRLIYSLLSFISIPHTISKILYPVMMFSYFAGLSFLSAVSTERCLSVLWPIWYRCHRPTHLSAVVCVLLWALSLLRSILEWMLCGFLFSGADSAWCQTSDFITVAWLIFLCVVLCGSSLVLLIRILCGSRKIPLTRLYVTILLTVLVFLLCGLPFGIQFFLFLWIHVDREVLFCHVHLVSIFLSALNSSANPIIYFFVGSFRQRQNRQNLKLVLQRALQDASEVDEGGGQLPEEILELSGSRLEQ
Hep lipid drop = modulators of hepatic lipid droplet formation; AML12 mouse hepatocytes, oleate lipid droplets, BODIPY imaging; inhibition, % at 6.5 µM; hit rate 0.4% among 240,000;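 active = lipid droplet intensity inhibited by at least 50%, with more than 500 cells counted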
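Assay system: AML12 hepatocytes (mouse) / Also added: 100 µM oleic acid challenge / Times: overnight treatment with compound plus oleate / Detection: high-content imaging of BODIPY-stained droplets and DAPI nuclei / Evaluation: % inhibition of lipid droplet signal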
MrgX1 ag = agonists of human MrgX1 receptor; B-score at 10 µM; MrgX1-HEK293 cells, Fluo-4 calcium fluorescence, agonist mode; active compounds read high; hit rate 0.44% among 310,000; AID 588627; Q96LB2;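 active = calcium response B-score plate-corrected fluorescence ratio at least 3 library SD, with starting fluorescence B-score inside 5 SD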
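System – MrgX1-expressing HEK293 cells · Incubation – cells plated overnight, dye loaded 0.5 h 37 °C, 0.5 h room temperature · Technique – kinetic Fluo-4 NW fluorescence of intracellular calcium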
MrgX1 antagonist = antagonists of human MrgX1 receptor. Q96LB2. MRGX1-HEK293 calcium flux, Fluo-4, BAM8-22 antagonism; active compounds read low. hit rate 1.3% among 310,000. B-score at 10 µM;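 active = calcium-response B-score plate-corrected more than 3 library SD below zero, starting fluorescence within 5 deviations, no agonist response on first addition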;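 note: peak minus trough fluorescence over baseline after final BAM8-22 challenge near maximal dose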
Numbers without * were called inactive; i = inactive; ? = inconclusive; · = not tested or not shown. Sampled rows, rich in hits. Any-hit rate of the full collection: about 3.8%.

SMILES | RGS4 block | RGS4 act | MrgX1 PAM | Hep lipid drop | MrgX1 ag | MrgX1 antagonist
C(#CCN1CCOCC1)COCCOC(c1ccccc1)c1ccccc1 | i | i | i | -10.8 | i | i
O=c1ccn([C@H]2C[C@H](O)[C@@H](CO)O2)c(=O)[nH]1 | i | i | i | · | i | -6.84*
COc1cc(/C=C2/CC/C(=C/c3ccc(O)c(OC)c3)C2=O)ccc1O | i | i | i | -7.8 | 57.8* | i
CC/C(=N/Nc1ccc(Cl)cc1)c1cnnc(SC)n1 | i | i | i | -4.5 | i | i
O=C(Nc1ccncc1)Nc1ccncc1 | i | i | i | -4.4 | i | i
Cc1oc(-c2ccccc2F)nc1CS(=O)(=O)CC(=O)NCCN(C)C1CCCCC1 | i | i | i | · | i | -5.72*
Cc1cc(OCc2nc(-c3ccncc3)no2)cc(C)c1Cl | i | i | i | 0.3 | i | i
COc1cccc(C2=CC(c3ccc(OC)c(OC)c3OC)n3nnnc3N2)c1 (configuration not stated) | i | i | i | -22.5 | i | i
CCC(C(=O)O/N=C(\N)c1cccc(C)c1)c1ccccc1 (configuration not stated) | i | -9.49* | i | 1.8 | i | i
CC[N+](C)(CC)CCC/C(=N/O)C(O)(c1ccccc1)c1ccccc1 | i | -9.72* | i | -3.4 | i | i
O=C1NCCCc2c1oc1ccc(O)cc21 | i | i | i | · | i | i
O=C(N/N=C/c1ccc(F)cc1)c1cccc(NC(=O)c2ccc(F)cc2)c1 | i | -7.33* | i | 19.2 | i | i
Nc1nc(-c2ccccc2)c(-c2ccccc2)n1N | i | i | 9.35* | -0.8 | i | i
NNC(=O)Nc1cccc(C(F)(F)F)c1 | i | i | 11.9* | 10.8 | i | i
CCOC(=O)c1cccc(NC(=S)NCc2ccc(C)cc2)c1 | i | i | i | -3.3 | i | i
Cn1cccc1C(NC(=O)c1ccccc1)C(Cl)(Cl)Cl (configuration not stated) | i | i | i | -8.7 | i | i
O=C1CC2(CCCC2)CC(=O)N1c1ccccc1 | i | i | i | -15.4 | i | i
O=C(CCNC(=O)C1CCN(S(=O)(=O)c2ccc(F)cc2)CC1)NCc1ccncc1 | i | i | i | -1.7 | i | i
COc1ccccc1C1=NNC(=Nc2cccc(S(=O)(=O)N(C)C)c2)SC1 | i | i | i | 1.7 | i | -4.98*
COc1cc(C(=O)NCC2(N(C)C)CCCCC2)ccc1OCc1ccccc1 | i | i | i | 41.5 | i | i
O=C(N/N=C/c1ccccn1)c1cccc(NC(=O)c2ccccc2Cl)c1 | i | i | i | -0.9 | i | i
CCC(Sc1nc(N)c(NC(=O)c2ccc(Br)o2)c(=O)[nH]1)C(=O)O (configuration not stated) | i | i | i | 11.4 | i | i
O=C(CSc1nnc(CNC(=O)c2c(F)cccc2Cl)o1)NCc1ccc(F)cc1 | i | i | i | -5.2 | i | i
C/C(=N\NC(=S)NCc1ccccc1)c1ccc(C)o1 | i | i | i | 38.7 | i | i
C#CCOCCOCCOCCNc1nc(N2CCN(C(=O)C([C@@H](C)CC)n3cc(C(N)CO)nn3)CC2)nc(N2CCN(C(=O)[C@H](CCC(=O)O)n3cc(C(N)[C@H](C)CC)nn3)CC2)n1 (some centres not stated) | i | i | · | -9.2 | · | ·
SMILES | RGS4 block | RGS4 act | MrgX1 PAM | Hep lipid drop | MrgX1 ag | MrgX1 antagonist
Cc1ccccc1OCC(=O)Nc1ccc(C(=O)Nc2ccccc2C(=O)O)cc1 | i | i | i | -15.7 | i | i
COc1ccc(CCNC(=O)CCc2ccc(S(=O)(=O)NC(C)C)cc2)cc1 | i | i | i | -17.0 | i | -5.73*
COc1ccc(C(=O)NC(=S)NNC(=O)c2ccccc2C)cc1 | i | i | i | · | 62.1* | i
COc1ccc(CN(N=O)C2CC(=O)N(c3ccc(OC)cc3)C2=O)cc1 (configuration not stated) | i | -10.3* | i | 19.5 | i | i
COc1ccc(OCc2n[nH]c(=S)n2Cc2ccco2)cc1 | i | i | i | 4.6 | i | i
CC(OC(=O)c1cccc([N+](=O)[O-])c1)C(=O)NCc1ccc2c(c1)OCO2 (configuration not stated) | i | i | i | -0.5 | i | -5.9*
CCCCCCN1CC(=O)N2Cc3[nH]c4ccccc4c3C[C@H]2C1=O | i | i | i | -3.0 | i | i
Cc1ccc(C(c2sc3nc(C)nn3c2O)N2CCN(c3ccccc3F)CC2)cc1 (configuration not stated) | i | i | i | · | i | -5.18*
CC(=O)N1C(=O)N(C(C)=O)C2C1N(C)C(=O)N2C(C)=O (configuration not stated) | i | i | i | -3.5 | i | i
Cc1ccc(C(=O)N2CCN=C2SCc2ccc([N+](=O)[O-])cc2)cc1 | i | i | i | 10.2 | i | -7.05*
O=C(OCc1cccc([N+](=O)[O-])c1)c1ccc2ccccc2n1 | i | i | 11.6* | -1.2 | i | i
CC(=O)Nc1sc2c(c1-c1nc3ccccc3s1)CCN(C(C)C)C2 | · | · | i | -35.1 | 27.5* | i
Cc1cc(C)c(S(=O)(=O)Nc2ccc3c4c(cccc24)CC3)c(C)c1 | i | -7.55* | i | · | i | i
CC(C)(C)C(CN1CCCC1)OC(=O)c1ccccc1 (configuration not stated) | i | i | i | -3.9 | i | i
Cc1ccc(-c2cc(C(=O)N/N=C/c3c(C)nn(-c4ccccc4)c3C)n[nH]2)s1 | i | -7.7* | · | ? | · | ·
